# Source: PubChem BioAssay (several laboratories)
# T cell HTS – modulators of CD8 T cell-vesicle binding, primary screen, mouse 2C CD8+ T cells, flow cytometry | 0.068% of 330,000 active | AID 2052, 2009 | 2C CD8+ T cell-vesicle binding; hits give low values | response (vesicle binding), % at 7 µM;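 active means response, share of CD8 T cells binding vesicles, and their 90th percentile fluorescence all below set limits, cut at about 80% in these data, passing the limit was not always enough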;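 further: values below 100% mean blocked vesicle binding to the CD8+ T cells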
#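 Benchmarks: naked versus QL9-loaded vesicles / Assay system: purified 2C TCR transgenic mouse naive CD8+ T cells / Technique: high-throughput flow cytometry with anti-B7-1 and anti-CD8 staining / Timing: Cell–vesicle co-incubation 1.5 h at 37 °C, staining 20 min on ice / Read-out: percent CD8+ FL2 mean versus row control / Probe or stimulus: QL9-loaded Drosophila micro-vesicles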
# ATG4B inhibitor – ATG4B protease inhibitors, primary screen, biochemical, fluorescence, uHTS; ATG4B cleavage of LC3-PLA2, NBD-HPC fluorescence, 1 h; inhibition, % at 8.33 µM; 0.51% of 340,000 active; in the data active means inhibition above about 40%
# PfG6PD inh – PfG6PD enzyme inhibitors, primary screen, biochemical, fluorescence intensity, uHTS; 0.78% of 350,000 active; AID 504690, 2011; PfGluPho enzyme, NADPH resazurin-diaphorase fluorescence; inhibition, % at 20 µM;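 active means inhibition reaching at least a set limit at 20 µM in the primary screen, cut at about 59% in these data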
# PKA-R1A act – activators of PKA-R1A holoenzyme, primary screen, biochemical, fluorescence polarization, Cy5-IP20, bovine R1A, mouse PKAc; cAMP-dependent protein kinase type I-alpha regulatory subunit (Bos taurus) + …; PKA-R1A dissociation; scaled: DMSO 0%, 113 µM cGMP 100%; activation, % at 11.4 µM; 0.083% of 340,000 active;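 active means percent activation above the mean of all tested compounds plus 3 SD, cut at about 19% in these data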;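 further: higher means more PKAc released from R1A so a rise in polarization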
# PKA-R2B activ – activators of PKA-R2B holoenzyme, primary screen, biochemical, fluorescence polarization, Cy5-IP20, human; PKA-R2B holoenzyme dissociation; R2B truncated from residue 108, S112A mutant; 0% DMSO only, 100% 113 µM cGMP; activation, % at 11.4 µM; 0.079% of 340,000 active;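 active means activation above a cutoff set at the mean over all compounds plus 3 SD, cut at about 18% in these data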;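 further: higher means more holoenzyme dissociation and a rise in polarization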
# Target sequence (P31323 whole entry, looked up, other chains not shown, the tested form may be a part): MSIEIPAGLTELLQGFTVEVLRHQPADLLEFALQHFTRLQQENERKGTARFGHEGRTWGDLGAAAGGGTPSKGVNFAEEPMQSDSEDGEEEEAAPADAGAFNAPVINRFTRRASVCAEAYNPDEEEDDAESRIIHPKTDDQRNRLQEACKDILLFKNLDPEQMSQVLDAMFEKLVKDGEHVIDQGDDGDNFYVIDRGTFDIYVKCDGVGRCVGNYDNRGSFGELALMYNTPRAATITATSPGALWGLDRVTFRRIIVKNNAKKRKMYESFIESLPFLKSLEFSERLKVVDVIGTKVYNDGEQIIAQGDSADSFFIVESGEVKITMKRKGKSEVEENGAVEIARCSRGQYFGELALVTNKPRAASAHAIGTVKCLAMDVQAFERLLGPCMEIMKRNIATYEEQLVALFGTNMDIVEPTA
# HKDC1 inhibitor – HKDC1 hexokinase inhibitors, primary screen, biochemical, fluorescence, uHTS; inhibition, % at 20 µM; Q2TB90; recombinant HKDC1, G6PDH/diaphorase resazurin coupled fluorescence; AID 493160, 2011; 0.16% of 340,000 active;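 active means inhibition above about 35% when tested at 20 µM, limit read from the data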
#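 Test system: recombinant HKDC1 (HK5) hexokinase enzyme, produced in-house / Doses: 20 µM test compound, 1% DMSO / Timing: 90 min, room temperature / Detection: G6PDH/diaphorase-coupled fluorescence, 1 mM NADP, 100 µM resazurin, 525/613 nm / Control set: DMSO wells with and without enzyme mix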
# PfGluPho conf – PfG6PD inhibitors, hit retest, confirmation, biochemical, fluorescence intensity, single concentration | recombinant PfGluPho, NADPH-diaphorase-resazurin fluorescence | shares compounds with PfG6PD inh | 34% of 2,400 active | AID 504753, 2011 | inhibition, % at 20 µM;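 active means inhibition of at least 50% at 20 µM in any single replicate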
# Numbers stand for hits; n = inactive; x = no result shown. Shown are actives, neighbours in structure and some others; about 1.6% of the full set was active somewhere.
SMILES,T cell HTS,ATG4B inhibitor,PfG6PD inh,PKA-R1A act,PKA-R2B activ,HKDC1 inhibitor,PfGluPho conf
O=c1[nH]c(CN2CCN(c3ccc(O)cc3)CC2)nc2scc(-c3ccc(Cl)cc3)c12,n,n,78,n,n,n,n
CCNC(=S)N/N=C/c1cccc(OCc2c(F)cccc2Cl)c1,n,n,59.9,n,n,n,n
Cc1c(Cl)c([N+](=O)[O-])nn1CCCC(=O)N1CCN(c2ccccc2)CC1,n,n,n,n,n,n,x
CC(C)(C)c1nnc(NC(=O)Nc2ccc(Cl)cc2)s1,n,n,n,n,n,n,x
CC(=O)c1ccc(NC(=O)CSc2ccsc2[N+](=O)[O-])cc1,x,n,n,n,n,n,x
O=C(CN(Cc1ccc(Br)cc1)S(=O)(=O)c1ccccc1)NCc1cccnc1,n,n,63,n,n,n,n
NC(=O)c1ccc(NC(=O)CNC(c2ccccc2)c2ccccc2)cc1,n,n,n,n,n,n,x
Cc1[nH]n(-c2ccccc2)c(=S)c1C=Nc1cccc([N+](=O)[O-])c1,n,n,110,n,n,n,n
O=C(CSc1nnc(SCc2ccccc2Cl)s1)N/N=C/c1c[nH]c2ccccc12,n,n,89,n,n,n,n
COc1cc(Cl)ccc1NC(=O)COc1ccccc1C(=O)N1CCN(c2ccc(O)cc2)CC1,n,n,68.4,n,n,n,n
Cc1nc(N2CCC3(CC2)OCCO3)c2nnn(Cc3ccccc3F)c2n1,n,n,61,n,n,n,n
COCCNC(=S)Nc1ccc(N2CCCCC2)cc1,n,n,64,n,n,n,n
Cc1cc(C)n2c(SCC(=O)Nc3cccc(S(N)(=O)=O)c3)nnc2n1,n,n,n,n,n,n,x
Cc1nc(SCC(=O)N2c3ccccc3NC(=O)CC2C)c2c(C)c(C)sc2n1 (stereo not drawn),x,n,n,n,n,n,x
COC(=O)CCCC1=CC2=CC(=O)C(C)(OC(=O)c3cccs3)C(=O)C2=CN1Cc1ccccc1 (stereo not drawn),n,n,74.6,n,n,n,n
COc1cc(NC2CCCCC2O)c2nc(-c3ccc(Cl)cc3)ccc2c1 (stereo not drawn),n,n,61.2,n,n,n,n
O=S(=O)(NNc1ncc(C(F)(F)F)cc1Cl)c1ccc(F)cc1F,n,n,65,n,n,n,n
COc1cc(C(c2sc3nc(C)nn3c2O)N2CCc3ccccc3C2)cc(OC)c1OC (stereo not drawn),n,n,n,n,n,n,x
CCN(CC)C(=O)c1sc2nc(N3CCOCC3)c3c(c2c1N)CCCC3,n,n,76.3,n,n,n,n
CCOc1ccc(N(C)S(=O)(=O)c2ccc(C)c(C(=O)N3CCN(Cc4ccc5c(c4)OCO5)CC3)c2)cc1,n,n,n,n,n,n,x
O=C(Cc1cccs1)N=Nc1c(O)[nH]c2ccccc12,n,n,n,n,n,n,x
COC(=O)c1sc(S(=O)(=O)Nc2c(C)nn(C)c2C)c(C(=O)OC)c1C,x,n,n,n,n,n,x
COCCn1c(C)cc(C2=NNC(=Nc3ccccc3)SC2)c1C,n,n,n,n,n,n,x
O=C1C(=Cc2ccccc2O)SC(=S)N1CCCN1CCOCC1,x,x,71,n,n,x,n
CCOC(=O)NC(N(O)c1cccc(Cl)c1)C(Cl)(Cl)Cl (stereo not drawn),n,n,85,x,x,n,n
Cc1ccc(-n2nnnc2-c2ccccc2Br)cc1,n,n,62,x,x,n,n
